pIC50: −log10 of the molar value. Converted amounts (≈) assume the structure as drawn.
How the values were obtained:
[1] = Inhibition of Mycobacterium tuberculosis His6-tagged InhA expressed in Escherichia coli BL21 using 2-trans-dodecenoyl-CoA as substrate assessed as conversion of NADH to NAD+
Method in brief: (§1)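 Triplicate NADH-dependent reduction of the substrate analogue 2-trans-dodecenoyl-CoA by InhA, with NADH oxidation to NAD+ followed as the fall in absorbance at 340 nm. Percent inhibition was screened at 50 µM, or at 10 µM where solubility limited. IC50 came from 4-parameter curve fits of at least six concentrations.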

[2] = system: Mycobacterium tuberculosis; assay: Inhibition of Mycobacterium tuberculosis His6-tagged InhA expressed in Escherichia coli BL21 using 2-trans-dodecenoyl-CoA as substrate assessed as conversion of NADH to NAD+ at 50 uM relative to control; method in brief: as §1
[3] = system: Mycobacterium tuberculosis; assay: Antimycobacterial activity against Mycobacterium tuberculosis H37Rv after 21 days by microbroth dilution method; format: functional
[4] = system: Mycobacterium tuberculosis; assay: Inhibition of Mycobacterium tuberculosis His6-tagged InhA expressed in Escherichia coli BL21 using 2-trans-dodecenoyl-CoA as substrate assessed as conversion of NADH to NAD+ at 10 uM relative to control; method in brief: as §1
[5] = system: Mycobacterium tuberculosis; assay: Antimycobacterial activity against Mycobacterium tuberculosis H37Rv after 21 days by microbroth dilution method in presence of 3 ug/ml efflux pump inhibitor reserpine; format: functional; conditions: 504 h
[6] = system: Mycobacterium tuberculosis; assay: Ratio of MIC for Mycobacterium tuberculosis H37Rv in absence of verapamil to MIC for Mycobacterium tuberculosis H37Rv in presence of verapamil; format: functional
[7] = system: Mycobacterium tuberculosis; assay: Ratio of MIC for Mycobacterium tuberculosis H37Rv in absence of CCCP to MIC for Mycobacterium tuberculosis H37Rv in presence of CCCP; format: functional
[8] = system: Mycobacterium tuberculosis; assay: Antimycobacterial activity against Mycobacterium tuberculosis H37Rv after 21 days by microbroth dilution method in presence of 7.5 ug/ml efflux pump inhibitor CCCP; format: functional; conditions: 504 h
[9] = system: Mycobacterium tuberculosis; assay: Antimycobacterial activity against Mycobacterium tuberculosis H37Rv after 21 days by microbroth dilution method in presence of 40 ug/ml efflux pump inhibitor verapamil; format: functional; conditions: 504 h
[10] = system: Mycobacterium tuberculosis; assay: Antimycobacterial activity against Mycobacterium tuberculosis by CFU counting method; format: functional
[11] = system: Mycobacterium tuberculosis; assay: Antimycobacterial activity against Mycobacterium tuberculosis by Alamar blue assay; format: functional
[12] = system: Mycobacterium tuberculosis; assay: Ratio of MIC for Mycobacterium tuberculosis H37Rv in absence of reserpine to MIC for Mycobacterium tuberculosis H37Rv in presence of reserpine; format: functional
[13] = system: Mycobacterium tuberculosis; assay: Inhibition of Mycobacterium tuberculosis His6-tagged InhA expressed in Escherichia coli BL21 using 2-trans-dodecenoyl-CoA as substrate assessed as conversion of NADH to NAD+ at 250 nM relative to control
Method in brief: (§2)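 Chirally separated enantiomers were tested for InhA inhibition at 5 µM or 250 nM, run in triplicate. The assay used 2-trans-dodecenoyl-CoA substrate and NADH, read as the decrease in absorbance at 340 nm from NADH oxidation to NAD+. IC50 came from 4-parameter fits of at least six points.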

[14] = system: Mycobacterium tuberculosis; assay: Inhibition of Mycobacterium tuberculosis His6-tagged InhA expressed in Escherichia coli BL21 using 2-trans-dodecenoyl-CoA as substrate assessed as conversion of NADH to NAD+ at 5 uM relative to control; method in brief: as §2
[15] = Mycobacterium tuberculosis, H37Rv, 504 h, read-out: MIC

Row | Structure (SMILES) | pIC50 [1] | inhibition [2] | MIC [3, 15] | inhibition [4] | also measured
1 | O=C(Nc1ccccc1)N1CCN(C2c3ccccc3-c3ccccc32)CC1 | 5.93 | 84% | > 27.1 µM | 79% | 
2 | O=C(c1ccc2[nH]ccc2c1)N1CCN(C2c3ccccc3-c3ccccc32)CC1 | 6.07 | 87% | 50.1 µM (≈ 19.7 µg/mL) | 81% | MIC [5]: 25.4 µM; Ratio [6]: >4; Ratio [7]: >4; MIC [8]: < 12.7 µM; MIC [9]: < 12.7 µM; MIC [10]: > 125 µM; MIC [11]: > 125 µM
3 | O=C(c1ccccc1)N1CCN(C2c3ccccc3-c3ccccc32)CC1 | 6.31 | 94% | 14.1 µM (≈ 5 µg/mL) | 94% | MIC [5]: 56.5 µM; Ratio [7]: >5; MIC [8]: < 3.5 µM; MIC [9]: 56.5 µM
4 | O=S(=O)(c1ccccc1)N1CCN(C2c3ccccc3-c3ccccc32)CC1 |  | 12% | > 25.6 µM |  | 
5 | c1ccc2c(c1)-c1ccccc1C2N1CCNCC1 |  | 7% | > 39.9 µM |  | 
6 | CCCCC(=O)N1CCN(C2c3ccccc3-c3ccccc32)CC1 |  | 75% | 29.9 µM (≈ 10 µg/mL) | 45% | 
7 | CCCCCCCCC(=O)N1CCN(C2c3ccccc3-c3ccccc32)CC1 |  | 47% | 12.8 µM (≈ 5 µg/mL) | 22% | 
8 | S=C(c1ccccc1)N1CCN(C2c3ccccc3-c3ccccc32)CC1 |  | 31% | 13.5 µM (≈ 5 µg/mL) |  | 
9 | S=C(Nc1ccccc1)N1CCN(C2c3ccccc3-c3ccccc32)CC1 |  | 57% | > 25.9 µM | 32% | 
10 | CCCCNC(=O)N1CCN(C2c3ccccc3-c3ccccc32)CC1 |  | 68% | 14.3 µM (≈ 5 µg/mL) | 42% | 
11 | CCCCCCCCNC(=O)N1CCN(C2c3ccccc3-c3ccccc32)CC1 |  | 34% | > 24.7 µM |  | 
12 | O=C(Nc1ccc([N+](=O)[O-])cc1)N1CCN(C2c3ccccc3-c3ccccc32)CC1 |  | 33% | 12.1 µM (≈ 5.02 µg/mL) |  | 
13 | O=C(c1ccccc1)N1CCC(C2c3ccccc3-c3ccccc32)CC1 | 6.03 | 93% | 28.3 µM (≈ 10 µg/mL) | 88% | 
14 | O=C1CN(C2c3ccccc3-c3ccccc32)CCN1C(=O)c1ccccc1 |  | 26% | > 27.1 µM |  | 
15 | [O-][S+](c1ccccc1)N1CCN(C2c3ccccc3-c3ccccc32)CC1 (racemic) |  | 14% | > 26.7 µM |  | 
16 | CP(=O)(c1ccccc1)N1CCN(C2c3ccccc3-c3ccccc32)CC1 (racemic) |  | 17% | > 24.7 µM |  | 
17 | COP(=O)(c1ccccc1)N1CCN(C2c3ccccc3-c3ccccc32)CC1 (racemic) |  | 17% | > 25.7 µM |  | 
18 | CCCCCCc1ccc2c(c1)C(N1CCN(C(=O)c3ccccc3)CC1)c1ccccc1-2 (racemic) |  | 48% | 22.8 µM (≈ 10 µg/mL) | 45% | 
19 | CCCCCCCCc1ccc2c(c1)C(N1CCN(C(=O)c3ccccc3)CC1)c1ccccc1-2 (racemic) |  | 54% | > 21.4 µM | 27% | 

Row | Structure (SMILES) | pIC50 [1] | inhibition [2] | MIC [3, 15] | inhibition [4] | also measured
20 | CCCCCCc1ccc2c(c1)-c1ccccc1C2N1CCN(C(=O)c2ccccc2)CC1 (racemic) | 6.00 | 60% | 22.8 µM (≈ 10 µg/mL) | 52% | 
21 | COc1ccc2c(c1)-c1ccccc1C2N1CCN(C(=O)c2ccccc2)CC1 (racemic) [listing 1 of 2 here] | 5.57 |  | 26 µM (≈ 10 µg/mL) |  | 
22 | CCCOc1ccc2c(c1)-c1ccccc1C2N1CCN(C(=O)c2ccccc2)CC1 (racemic) | 6.00 | 91% | 24.2 µM (≈ 9.98 µg/mL) | 84% | 
23 | CCCCCCOc1ccc2c(c1)-c1ccccc1C2N1CCN(C(=O)c2ccccc2)CC1 (racemic) [listing 1 of 2 here] | 6.70 |  | 22 µM (≈ 10 µg/mL) |  | 
24 | CCCOc1ccc2c(c1)C(N1CCN(C(=O)c3ccccc3)CC1)c1ccccc1-2 (racemic) | 5.89 | 88% | > 24.2 µM | 83% | 
25 | O=C(c1ccccc1)N1CCN(C2c3ccccc3-c3cc(OCc4ccccc4)ccc32)CC1 (racemic) | 6.00 | 63% | > 21.7 µM | 57% | 
26 | CCCCCCOc1ccc2c(c1)-c1ccccc1C2C1CCN(C(=O)c2ccccc2)CC1 (racemic) | 5.98 | 64% | 88.2 µM (≈ 40 µg/mL) | 71% | MIC [5]: 22.1 µM; Ratio [6]: 2; MIC [9]: 44.1 µM; Ratio [12]: 4
27 | CCCCCCOc1ccc2c(c1)-c1ccccc1C2N1CCN(C(=O)c2ccccc2)CC1 (racemic) [listing 2 of 2 here] |  | 79% |  | 70% | inhibition [13]: 53%
28 | COc1ccc2c(c1)-c1ccccc1C2N1CCN(C(=O)c2ccccc2)CC1 (racemic) [listing 2 of 2 here] |  | 92% |  | 74% | inhibition [14]: 60%
29 | CCCCCCOc1ccc2c(c1)-c1ccccc1C2N1CCN(C(=O)c2ccccc2)CC1 (single isomer, unassigned) [listing 1 of 2 here] |  |  |  |  | MIC [3]: >22 µM
30 | CCCCCCOc1ccc2c(c1)-c1ccccc1C2N1CCN(C(=O)c2ccccc2)CC1 (single isomer, unassigned) [listing 2 of 2 here] |  |  |  |  | inhibition [13]: 0%
31 | COc1ccc2c(c1)-c1ccccc1C2N1CCN(C(=O)c2ccccc2)CC1 (single isomer, unassigned; enantiomer 1) [listing 1 of 2 here] |  |  |  |  | MIC [3]: >26 µM
32 | COc1ccc2c(c1)-c1ccccc1C2N1CCN(C(=O)c2ccccc2)CC1 (single isomer, unassigned; enantiomer 1) [listing 2 of 2 here] |  |  |  |  | inhibition [14]: 11%
33 | CCCCCCOc1ccc2c(c1)-c1ccccc1C2N1CCN(C(=O)c2ccccc2)CC1 (single isomer, unassigned; enantiomer 2) [listing 1 of 2 here] | 6.99 |  |  |  | MIC [5]: < 2.7 µM; Ratio [7]: >4; MIC [3]: 11 µM (≈ 5 µg/mL); MIC [8]: < 2.7 µM; MIC [9]: 11 µM; Ratio [12]: >4
34 | CCCCCCOc1ccc2c(c1)-c1ccccc1C2N1CCN(C(=O)c2ccccc2)CC1 (single isomer, unassigned; enantiomer 2) [listing 2 of 2 here] |  |  |  |  | inhibition [13]: 71%
35 | COc1ccc2c(c1)-c1ccccc1C2N1CCN(C(=O)c2ccccc2)CC1 (stereo in doubt; 31b) [listing 1 of 2 here] | 5.68 |  |  |  | 
36 | COc1ccc2c(c1)-c1ccccc1C2N1CCN(C(=O)c2ccccc2)CC1 (stereo in doubt; 31b) [listing 2 of 2 here] |  |  |  |  | inhibition [14]: 68%
37 | NNC(=O)c1ccncc1 [ISONIAZID] |  |  | 0.4 µM (≈ 0.0549 µg/mL) |  | 
